High-throughput results as filed in PubChem BioAssay.
T cell HTS – modulates CD8 T cell binding to vesicles | 2C CD8+ T cell-vesicle binding, flow cytometry; hits give low values | response (vesicle binding), % at 7 µM | actives 0.068% (n = 330,000) | AID 2052;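 active means response, share of CD8 T cells binding vesicles, and their 90th percentile fluorescence all below set limits, cut at about 80% in these data, passing the limit was not always enough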;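 further: values below 100% mean blocked vesicle binding to the CD8+ T cells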
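Assay system: 2C TCR transgenic mouse naive CD8+ T cells, MACS-purified | Read-out: CD8+ gate FL2 mean fluorescence as % of same-row positive control | Signal: High-throughput flow cytometry with anti-B7-1 and anti-CD8 staining | Timing: Binding step 1.5 h, 37 °C, antibody labelling 20 min, ice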
Bfl-1 A1 inh – inhibitors of the anti-apoptotic protein A1, read as caspase activation; MEF A1-2A-BIM cells, Caspase-Glo 3/7 luminescence, 3 h; percent of clofoctol response, vehicle zero; caspase activation, % (no concentration beside the values); actives 0.066% (n = 330,000); AID 2462;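 active means over half of replicate activation scores above 10%, or exactly half above 10 with the replicate mean above 10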
NALP1 inh – NALP1 inhibition; S. cerevisiae NALP1/ASC/caspase-1 growth, X-gal OD620, 72 h; inhibition, % at 10 µM; actives 0.61% (n = 280,000); in the data active means inhibition mostly above about 24%, no sharp cut-off; inactive means mostly below about 32%
NALP3 yeast inh – blocks the NALP3 inflammasome reconstituted in yeast; actives 0.39% (n = 330,000); inhibition, % at 10 µM; Yeast reconstituted NLRP3/ASC/caspase-1, beta-gal luminescence, 24 h;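 active means inhibition of 50% or more; inactive means inhibition below 50%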;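 further: plate controls were induced DMSO wells for no effect and uninduced yeast grown without galactose for full effect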
NALP3 confirm – NALP3 inhibition confirmation in yeast; yeast expressing human NALP3, luminescence; AID 435006; inhibition, % at 10 µM; shares compounds with NALP3 yeast inh; actives 81% (n = 1,300); in the data active means inhibition above about 48%
Casp1-ASC yeast – caspase-1-ASC yeast counter-screen hit; shares compounds with NALP3 yeast inh; yeast expressing Caspase-1-ASC, luminescence counter screen; inhibition, % at 10 µM; actives 66% (n = 1,000)
NALP3 yeast rt – retest-confirmed inhibitor of NALP3 in yeast. AID 488794. shares compounds with NALP3 yeast inh. inhibition, % at 10 µM. actives 53% (n = 1,000). yeast expressing human NALP3, luminescence read-out
Starred values were filed as active, the others as inactive; i = inactive; / = no result given; ! = not active in a repeat. A selection: hits, their analogues and other compounds. The true share with any hit is near 1%. Unless noted, no stated cut-off is given here; in the data, active means inhibition above about 50%; inactive means the rest.

SMILES	T cell HTS	Bfl-1 A1 inh	NALP1 inh	NALP3 yeast inh	NALP3 confirm	Casp1-ASC yeast	NALP3 yeast rt
O=C(CCl)Oc1ccc2occ(C(=O)c3cccs3)c2c1	372.9	-7.8	-3.0	72.8*	85.5*	/	/
CCC1(C)N=C(c2ccc3c(c2)OCO3)CC(c2ccccc2O)N1 (stereo not given)	465.1	-1.5	3.9	43.1	/	/	/
Cc1cc(Cl)ccc1Oc1ncc(-c2ccc(Cl)cc2)cn1	312.9	-0.1	2.0	17.4	/	/	/
Cc1c(C=O)c2ccccn2c1C(=O)c1ccccc1	256.2	-0.1	18.6	55.8*	58.6*	54.9*	41.5
Cc1ccc(C)c(-n2nnnc2Sc2nnnn2-c2ccccc2)c1	188.0	1.8	/	58.3*	74.2*	72.7*	62.3*
CCCCC(=O)OCC(=O)N1N=C(c2c[nH]c3ccccc23)C(O)C1c1ccc(OC)cc1 (stereo not given)	91.4	-0.1	10.0	-3.7	/	/	/
CCCSc1nsc(NC(=O)Nc2ccc(F)cc2F)n1	182.6	-0.5	18.9	50.7*	50.9*	23.4	35.5
CCN(CC)c1ccc2cc(-c3nc4ccccc4[nH]3)c(=O)oc2c1	641.6	-7.7	41.4	-9.4	/	/	/
CCN1/C(=C/c2ccc3cc(C)ccc3[n+]2CC)Sc2ccccc21	i	-1.0	123.3*	55.6*	67.8*	99.6*	98.8*
CC1(C)CC(=O)C=C(c2cccc(Cl)c2O)C1	331.6	0.1	/	71.0*	64.7*	75.3*	61.6*
Oc1ccc(C=Nc2ccc(N3CCOCC3)cc2)c(O)c1	153.2	-0.3	9.8	-5.4	/	/	/
CNS(=O)(=O)c1cccc(C(=O)NCC(c2cccs2)N2CCOCC2)c1 (stereo not given)	294.7	-0.4	/	25.4	/	/	/
O=C(NC1CCCCCC1)c1c(O)c2cccc3c2n(c1=O)CCC3	/	/	-13.5	/	/	/	/
COc1cccc(CN(C)C(=O)c2csc3c2CCCC3)c1OC	444.7	-0.2	13.8	50.7*	40.5	50.2*	40.2
O=C(N/N=C/C(Br)=C/c1ccccc1)c1cccs1	107.3	-6.4	3.9	50.1*	63.0*	/	/
CC(NS(=O)(=O)c1ccc2c(c1)CC(C)N2C(=O)C1CC1)c1ccccc1 (stereo not given)	271.2	0.0	11.2	10.4	/	/	/
O=C(Nc1ccccc1)Nc1cc(Cl)cc(Cl)c1	167.9	-0.5	4.9	56.1*	77.0*	68.3*	77.8*
O=C(NC1CCCC1)C(c1ccccn1)N(C(=O)c1csnn1)c1ccc(F)cc1 (stereo not given)	457.7	1.0	3.6	17.8	/	/	/
CCOC(=O)C(=Cc1ccc(-n2cncn2)cc1)C(=O)OCC	i	0.0	-3.6	50.2*	61.5*	56.7*	40.1
CCN(CC)c1nc(C(N)=O)cc(-c2ccccc2)n1	229.7	-0.1	23.8	53.1*	41.0	64.7*	46.7
Cc1[nH]c2ccccc2c1C(=O)/C=C/c1ccccc1	246.2	0.7	-2.8	63.3*	52.4*	79.8*	75.0*
c1ccc(N2CCN(c3nc4ccccc4n4cnnc34)CC2)cc1	309.0	0.4	7.4	33.2	/	/	/
O=C(O)c1cc2nc3c(c(C(F)(F)F)n2n1)CCc1ccccc1-3	435.3	0.4	23.2	-9.4	/	/	/
Cc1ccc(N2CCN(C(=O)c3cc(-c4ccc(F)cc4)[nH]c3C)CC2C)cc1 (stereo not given)	215.7	0.2	11.6	-14.6	/	/	/
Cc1ccc2nc(NC(=O)Cc3cccs3)sc2c1	336.4	-3.7	25.9	52.1*	63.3*	50.8*	53.3*
SMILES	T cell HTS	Bfl-1 A1 inh	NALP1 inh	NALP3 yeast inh	NALP3 confirm	Casp1-ASC yeast	NALP3 yeast rt
CCN(CC)c1nc(-c2ccc(C(=O)NN)cc2)nc(-c2ccc(C(=O)NN)cc2)n1	191.9	-0.6	-1.0	14.9	/	/	/
CN(C)c1ccc(N=Nc2cccc3ccoc23)cc1	212.3	-7.8	8.8	59.6*	67.7*	45.0	40.6
CC(C)Nc1nc(NNc2nc(Cl)nc(NC(C)(C)C)n2)nc(NC(C)C)n1	265.6	0.6	1.4	12.2	/	/	/
COc1ccc(CCNC(=O)c2ccc3ccccc3n2)cc1	840.4	-0.8	11.6	52.3*	67.2*	41.3	29.5
CCCCCCCCCCCCCCCCn1cc[n+](C)c1	220.6	-0.4	93.6*!	61.3*	71.6*	/	/
N/C(=N\N=C/c1ccc(Br)cc1)N/N=C\c1ccc(Br)cc1	205.8	0.9	3.3	27.0	/	/	/
COC(=O)c1ccc(-c2nc3ccccc3[nH]2)cc1	i	-9.2	45.5	63.3*	38.0	/	/
CC(NCc1ccc2c(c1)OCO2)C(=O)NC1CCCCC1 (stereo not given)	236.6	-0.7	-7.5	17.1	/	/	/
CCCN1CCc2c(sc3nc(SCC)n(-c4ccccc4)c(=O)c23)C1	/	/	8.4	46.3	/	/	/
O=C1CS/C(=C/C(=O)c2cccc(Cl)c2)N1	597.0	-1.7	-6.6	66.0*	72.3*	53.5*	58.9*
CN(C)c1ccc(N=Nc2cccc(F)c2)cc1	527.4	-2.5	10.7	51.8*	43.4	51.0*	39.0
O=C(CCC(=O)N1CCN(c2ccccc2F)CC1)N1CCN(c2ccc(F)cc2)CC1	219.7	0.0	10.4	23.3	/	/	/
Cc1c(C)[n+](=O)c(-c2ccc(F)cc2)c(C)n1[O-]	499.2	-0.4	-29.7	-1.4	/	/	/
CC(C)(C)[C@@H]1C=C(C(=O)NCc2ccccc2)O[C@H](OCc2ccc(CO)cc2)C1	343.8	0.6	4.5	17.7	/	/	/
O=C(NC1(Cc2ccccc2)CCN(CCCc2ccccc2)C1=O)c1ccccc1 (stereo not given)	402.0	0.5	/	19.6	/	/	/
C/C(CC(=O)NCc1ccco1)=N\NC(=O)c1ccc([N+](=O)[O-])cc1Cl	283.9	0.3	6.2	10.8	/	/	/
N/C(Cc1ccc(Cl)cc1)=N\OC(=O)c1cccc2ccccc12	154.8	-0.1	-5.6	57.2*	45.1*	54.7*	51.2*
Cc1ccc(C2=N/C(=C/N3CCOCC3)C(=O)O2)cc1	385.0	1.6	11.9	11.9	/	/	/
O=C1NCCCc2c1oc1ccc(O)cc21	349.3	-1.3	3.7	-0.1	/	/	/
CCCCN1C(=O)C(=O)N(CC(=O)Nc2sc(CC)cc2C(=O)OCC)C1=O	352.4	-0.2	/	6.2	/	/	/
COc1ccc(NC(=O)CN(C)C(=O)Cc2c(C)nc3ccccc3c2C)cc1	339.6	-0.5	/	11.3	/	/	/
O=C(Nc1ccc2nc3n(c(=O)c2c1)CCCCC3)c1cc([N+](=O)[O-])ccc1F	299.6	1.2	26.6	62.7*	80.1*	69.2*	56.2*
CCOC(=O)c1ccccc1N1C(=O)CSC1=S	406.3	-0.1	28.4	54.2*	48.2	48.2	35.4
Cc1ccc2sc(NC(=O)CSc3nc(C)cc(C)c3C#N)nc2c1	572.2	0.4	12.7	51.1*	40.8	10.6	17.2
